Reference: ChEMBL document CHEMBL1153486, “Discovery of a class of potent gap-junction modifiers as novel antiarrhythmic agents” (Bioorg Med Chem Lett, 2009)
The source made the active and inactive calls. The calls are words filed in the database; no cut-off is given here.

How the values were obtained:
[1] = Stability in rat plasma after 3 hrs; format: ADME, cell-free; details: read-out: Stability
Method in brief: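 Rat plasma incubation for 3 h; stability reported as percent of compound remaining.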

Mus musculus [2] = assay: Antiarrhythmic activity in calcium chloride-induced mouse arrhythmia model assessed as prolongation of time to conduct cardiac block at 10 pmol/kg, iv relative to control; format: functional, Heart
Method in brief: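 Mice received an intravenous infusion of CaCl2 after IV test compound. The read-out was time to cardiac conduction block, expressed as percent increase over control. Values are means of at least three experiments with standard deviation.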

[3] = target: Voltage-gated inwardly rectifying potassium channel KCNH2 (Homo sapiens, UniProt Q12809); assay: Inhibition of human ERG
Voltage-gated inwardly rectifying potassium channel KCNH2, sequence (Q12809 whole entry): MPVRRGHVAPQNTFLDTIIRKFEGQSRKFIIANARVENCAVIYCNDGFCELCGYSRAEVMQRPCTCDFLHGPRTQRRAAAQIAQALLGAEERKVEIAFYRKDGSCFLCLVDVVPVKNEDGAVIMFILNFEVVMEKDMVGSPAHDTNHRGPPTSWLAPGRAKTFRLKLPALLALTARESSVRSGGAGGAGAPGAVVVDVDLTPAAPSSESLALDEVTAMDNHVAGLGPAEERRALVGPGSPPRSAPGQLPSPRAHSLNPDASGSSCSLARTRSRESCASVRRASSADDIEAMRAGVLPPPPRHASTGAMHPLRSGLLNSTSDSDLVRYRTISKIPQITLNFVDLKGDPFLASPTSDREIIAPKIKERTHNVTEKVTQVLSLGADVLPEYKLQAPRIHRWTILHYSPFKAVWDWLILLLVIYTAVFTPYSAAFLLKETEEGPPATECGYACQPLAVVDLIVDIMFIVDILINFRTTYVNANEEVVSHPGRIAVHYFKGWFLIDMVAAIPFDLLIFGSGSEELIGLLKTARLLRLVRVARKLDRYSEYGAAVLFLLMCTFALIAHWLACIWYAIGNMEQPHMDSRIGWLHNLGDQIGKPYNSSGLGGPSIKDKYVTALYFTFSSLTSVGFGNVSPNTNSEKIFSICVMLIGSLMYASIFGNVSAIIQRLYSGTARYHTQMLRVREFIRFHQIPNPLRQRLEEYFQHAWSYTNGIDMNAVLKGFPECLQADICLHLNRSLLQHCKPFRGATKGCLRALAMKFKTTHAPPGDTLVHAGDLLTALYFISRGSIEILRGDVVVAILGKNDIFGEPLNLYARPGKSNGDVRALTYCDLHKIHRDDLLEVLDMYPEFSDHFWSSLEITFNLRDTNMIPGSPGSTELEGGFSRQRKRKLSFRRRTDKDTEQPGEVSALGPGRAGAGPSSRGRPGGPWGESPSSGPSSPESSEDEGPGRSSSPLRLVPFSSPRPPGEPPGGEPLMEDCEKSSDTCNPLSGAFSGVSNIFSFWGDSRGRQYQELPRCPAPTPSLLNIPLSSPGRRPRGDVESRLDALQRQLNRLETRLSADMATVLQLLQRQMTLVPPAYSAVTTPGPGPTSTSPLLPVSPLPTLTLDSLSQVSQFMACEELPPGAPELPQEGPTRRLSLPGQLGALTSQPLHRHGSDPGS

[4] = Inhibition of CYP450; format: ADME
[5] = Metabolic stability in rat liver microsomes assessed as half life; format: ADME, Microsome
[6] = Clearance in CD1 mouse at 1 mg/kg, iv; format: ADME, organism-based; set-up: dose 1 mg/kg, route intravenous; details: in vivo
Method in brief: (§1)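 CD-1 mice were dosed IV at a nominal 1 mg/kg (actual 0.77 mg/kg or 1.6 mg/kg for some compounds) and PO at 5 mg/kg. Parameters were derived from mean drug concentration, N = 3 animals/time point.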

[7] = AUC in CD1 mouse at 5 mg/kg, po; format: ADME, organism-based; set-up: dose 5 mg/kg, route oral; details: plasma; method in brief: as §1
[8] = Half life in CD1 mouse at 5 mg/kg, po; format: ADME, organism-based; set-up: dose 5 mg/kg, route oral; details: in vivo; method in brief: as §1
[9] = Tmax in CD1 mouse at 5 mg/kg, po; format: ADME, organism-based; set-up: dose 5 mg/kg, route oral; details: in vivo; method in brief: as §1
[10] = Metabolic stability in human liver microsomes assessed as half life; format: ADME, Microsome
[11] = Oral bioavailability in CD1 mouse at 5 mg/kg; format: ADME, organism-based; details: in vivo; method in brief: as §1
[12] = Cmax in CD1 mouse at 5 mg/kg, po; format: ADME, organism-based; set-up: dose 5 mg/kg, route oral; details: in vivo; method in brief: as §1
[13] = Volume of distribution at steady state in CD1 mouse at 1 mg/kg, iv; format: ADME, organism-based; set-up: dose 1 mg/kg, route intravenous; details: in vivo, read-out: Vdss; method in brief: as §1
Mus musculus [14] = assay: Antiarrhythmic activity in calcium chloride-induced mouse arrhythmia model assessed as prolongation of time to conduct cardiac block at 1 to 30 mg/kg, po relative to control; format: functional, organism-based; details: Heart
Method in brief: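 Compounds were given orally at 1–30 mg/kg to mice, which then received an intravenous CaCl2 infusion. The read-out was prolongation of time to conduction block versus control.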

[15] = Half life in CD1 mouse at 1 mg/kg, iv; format: ADME, organism-based; set-up: dose 1 mg/kg, route intravenous; details: in vivo; method in brief: as §1

Row | remaining at 3 h [1] | SMILES | Activity (Mus musculus [2]) | other results
1 | 100% | CN(C)CC(=O)N1C[C@H](NC(=O)c2ccccc2)C[C@H]1C(=O)O | 118.9% | 
2 | 0% | COC(=O)[C@@H]1C[C@@H](NC(=O)c2ccccc2)CN1C(=O)CNC(=O)OC(C)(C)C | 166.3% | 
3 | 100% | CC(C)(C)OC(=O)NCC(=O)N1C[C@H](NC(=O)c2ccccc2)C[C@H]1C(=O)O | 156.2% | 
4 | 100% | CC(=O)NCC(=O)N1C[C@H](NC(=O)c2ccccc2)C[C@H]1C(=O)O | 165.7% | Activity [3]: Not Active; Activity [4]: Not Active; half-life [5]: > 30 min; clearance [6]: 24 mL/min/kg; AUC [7]: 66 ng·h/mL; half-life [8]: 72 min; Tmax [9]: 15 min; half-life [10]: > 30 min; bioavailability [11]: 2%; Cmax [12]: 38 ng/mL; Vd [13]: 0.3 L/kg; Activity (Mus musculus [14]): Active; half-life [15]: 18 min
5 | 100% | CNCC(=O)N1C[C@H](NC(=O)c2ccccc2)C[C@H]1C(=O)O | 120.7% | 

Further lines, the compound ahead of its results:

Row | SMILES | remaining at 3 h [1] | Activity (Mus musculus [2]) | other results
6 | CC(C)(C)NC(=O)[C@@H]1C[C@@H](NC(=O)c2ccccc2)CN1C(=O)CN | 99% | 135.7% | 
7 | CC(C)[C@@H](C)NC(=O)[C@@H]1C[C@@H](NC(=O)c2ccccc2)CN1C(=O)CN | 89% | 120.1% | 
8 | CCNC(=O)[C@@H]1C[C@@H](NC(=O)c2ccccc2)CN1C(=O)CN | 100% | 137.2% | 
